According to ChEMBL document CHEMBL4689842, “EUbOPEN Chemogenomics Library wave 1” (2021):

System: Fibroblast
Assay: Multiplex assay against human fibroblast
Assay type: toxicity, cell-based
Procedure, shortened: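 Live cells were stained at seeding with Hoechst33342, BioTracker Green Microtubule Cytoskeleton Dye, MitoTracker Red and Annexin V Alexa Fluor 680. Following compound addition, they were imaged on a CQ1 microscope at 37°C and 5% CO2 and gated by CellPathfinder machine learning into Hoechst high-intensity objects or normal cells, with normal cells split into healthy, pyknosed or fragmented nuclei and pyknosed cells into mitotic or apoptotic. Tubulin, mitochondrial-mass and membrane-permeability phenotypes are per cents of healthy-nucleus cells.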

[1] = 12 h, 1 µM, compound concentration 1 uM, replicate 1
[2] = 12 h, 1 µM, compound concentration 1 uM, replicate 2
[3] = 12 h, 10 µM, compound concentration 10 uM, replicate 1
[4] = 12 h, 10 µM, compound concentration 10 uM, replicate 2
[5] = 24 h, 1 µM, compound concentration 1 uM, replicate 1
[6] = 24 h, 1 µM, compound concentration 1 uM, replicate 2
[7] = 24 h, 10 µM, compound concentration 10 uM, replicate 1
[8] = 24 h, 10 µM, compound concentration 10 uM, replicate 2

## C=CC(=O)Nc1ccc2[nH]c(=O)n(C3CCN(Cc4ccc(-c5nc6cc[nH]c(=O)c6cc5-c5ccccc5)cc4)CC3)c2c1 [Borussertib]
[1]
  Population Apoptotic (%): 64%
  Population Fragmented Nuclei (%): 31%
  Population Healthy Nuclei (%): 51%
  Population Hoechst High Intensity Objects (%): 13%
  Population Membrane Permeable-Phenotype (%): 10%
  Population Mitochondria Different-Phenotype (%): 5%
  Population Mitotic Cells (%): 36%
  Population Normal (%): 86%
  Population Pyknosed Nuclei (%): 17%
  Population Tubulin-Different-Phenotype (%): 4%
  Total Cell Count: 169
[2]
  Population Apoptotic (%): 33%
  Population Fragmented Nuclei (%): 63%
  Population Healthy Nuclei (%): 31%
  Population Hoechst High Intensity Objects (%): 30%
  Population Membrane Permeable-Phenotype (%): 11%
  Population Mitochondria Different-Phenotype (%): 0%
  Population Mitotic Cells (%): 66%
  Population Normal (%): 69%
  Population Pyknosed Nuclei (%): 5%
  Population Tubulin-Different-Phenotype (%): 16%
  Total Cell Count: 83
[3]
  Population Apoptotic (%): 60%
  Population Fragmented Nuclei (%): 27%
  Population Healthy Nuclei (%): 56%
  Population Hoechst High Intensity Objects (%): 15%
  Population Membrane Permeable-Phenotype (%): 6%
  Population Mitochondria Different-Phenotype (%): 4%
  Population Mitotic Cells (%): 39%
  Population Normal (%): 84%
  Population Pyknosed Nuclei (%): 16%
  Population Tubulin-Different-Phenotype (%): 27%
  Total Cell Count: 304
[4]
  Population Apoptotic (%): 44%
  Population Fragmented Nuclei (%): 64%
  Population Healthy Nuclei (%): 22%
  Population Hoechst High Intensity Objects (%): 29%
  Population Membrane Permeable-Phenotype (%): 25%
  Population Mitochondria Different-Phenotype (%): 18%
  Population Mitotic Cells (%): 55%
  Population Normal (%): 71%
  Population Pyknosed Nuclei (%): 12%
  Population Tubulin-Different-Phenotype (%): 68%
  Total Cell Count: 100
[5]
  Population Apoptotic (%): 66%
  Population Fragmented Nuclei (%): 29%
  Population Healthy Nuclei (%): 56%
  Population Hoechst High Intensity Objects (%): 13%
  Population Membrane Permeable-Phenotype (%): 4%
  Population Mitochondria Different-Phenotype (%): 2%
  Population Mitotic Cells (%): 33%
  Population Normal (%): 86%
  Population Pyknosed Nuclei (%): 14%
  Population Tubulin-Different-Phenotype (%): 6%
  Total Cell Count: 170
[6]
  Population Apoptotic (%): 100%
  Population Fragmented Nuclei (%): 56%
  Population Healthy Nuclei (%): 41%
  Population Hoechst High Intensity Objects (%): 32%
  Population Membrane Permeable-Phenotype (%): 5%
  Population Mitochondria Different-Phenotype (%): 10%
  Population Mitotic Cells (%): 0%
  Population Normal (%): 67%
  Population Pyknosed Nuclei (%): 2%
  Population Tubulin-Different-Phenotype (%): 10%
  Total Cell Count: 68
[7]
  Population Apoptotic (%): 55%
  Population Fragmented Nuclei (%): 30%
  Population Healthy Nuclei (%): 56%
  Population Hoechst High Intensity Objects (%): 23%
  Population Membrane Permeable-Phenotype (%): 2%
  Population Mitochondria Different-Phenotype (%): 2%
  Population Mitotic Cells (%): 44%
  Population Normal (%): 76%
  Population Pyknosed Nuclei (%): 13%
  Population Tubulin-Different-Phenotype (%): 22%
  Total Cell Count: 347
[8]
  Population Apoptotic (%): 33%
  Population Fragmented Nuclei (%): 55%
  Population Healthy Nuclei (%): 39%
  Population Hoechst High Intensity Objects (%): 40%
  Population Membrane Permeable-Phenotype (%): 4%
  Population Mitochondria Different-Phenotype (%): 8%
  Population Mitotic Cells (%): 66%
  Population Normal (%): 59%
  Population Pyknosed Nuclei (%): 5%
  Population Tubulin-Different-Phenotype (%): 43%
  Total Cell Count: 97
